Measured values: ChEMBL document CHEMBL3244142, “Antifungal properties of 2-bromo-3-fluorosuccinic acid esters and related compounds” (1977)
Converted amounts (≈) assume the structure as drawn. Counter-ions that a name gives are not always drawn. The source made the active and inactive calls. The rule behind the calls is not given here.

Legend:
Candida albicans [1] = experiment: Antifungal activity against Candida albicans ATCC 10231 at pH 5.6 after 20 h in presence of 10% beef serum; conditions: ATCC 10231, 20 h
Mucor mucedo [2] = experiment: Antifungal activity against Mucor mucedo ATCC 7941 at pH 7 after 20 h in absence of 10% beef serum; conditions: ATCC 7941, 20 h
[3] = tested on: Trichophyton mentagrophytes; experiment: Antifungal activity against Trichophyton mentagrophytes ATCC 9129 at pH 5.6 after 5 days in presence of 10% beef serum; format: functional; conditions: Trichophyton mentagrophytes, ATCC 9129, 120 h; read-out: MIC
Procedure, shortened: (§1)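 Agar-dilution MIC in Sabouraud dextrose agar at pH 5.6 or 7.0, with or without 10% beef serum. Plates were incubated at 28 °C for 5 days. MIC is the lowest concentration (µg/mL) giving 100% inhibition. Steps were 1 µg/mL up to 10, 2 µg/mL from 10–20, and 10 µg/mL from 20–100; 100 µg/mL was the top level, and no inhibition there is scored as >100.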

[4] = tested on: Trichophyton mentagrophytes; experiment: Antifungal activity against Trichophyton mentagrophytes ATCC 9129 at pH 7 after 5 days in presence of 10% beef serum; format: functional; conditions: Trichophyton mentagrophytes, ATCC 9129, 120 h; read-out: MIC
Procedure, shortened: as §1

Candida albicans [5] = experiment: Antifungal activity against Candida albicans ATCC 10231 at pH 7 after 20 h in presence of 10% beef serum; conditions: ATCC 10231, 20 h
Candida albicans [6] = experiment: Antifungal activity against Candida albicans ATCC 10231 at pH 5.6 after 20 h in absence of 10% beef serum; conditions: ATCC 10231, 20 h
Mucor mucedo [7] = experiment: Antifungal activity against Mucor mucedo ATCC 7941 at pH 5.6 after 20 h in absence of 10% beef serum; conditions: ATCC 7941, 20 h
Aspergillus niger [8] = experiment: Antifungal activity against Aspergillus niger ATCC 1004 at pH 5.6 after 5 days in presence of 10% beef serum; format: functional; conditions: Aspergillus niger, ATCC 1004, 120 h; read-out: MIC
Procedure, shortened: as §1

Aspergillus niger [9] = experiment: Antifungal activity against Aspergillus niger ATCC 1004 at pH 7 after 5 days in presence of 10% beef serum; format: functional; conditions: Aspergillus niger, ATCC 1004, 120 h; read-out: MIC
Procedure, shortened: as §1

Aspergillus niger [10] = experiment: Antifungal activity against Aspergillus niger ATCC 1004 at pH 7 after 5 days in absence of 10% beef serum; format: functional; conditions: Aspergillus niger, ATCC 1004, 120 h; read-out: MIC
Procedure, shortened: as §1

Mucor mucedo [11] = experiment: Antifungal activity against Mucor mucedo ATCC 7941 at pH 5.6 after 20 h in presence of 10% beef serum; conditions: ATCC 7941, 20 h
[12] = tested on: Trichophyton mentagrophytes; experiment: Antifungal activity against Trichophyton mentagrophytes ATCC 9129 at pH 5.6 after 5 days in absence of 10% beef serum; format: functional; conditions: Trichophyton mentagrophytes, ATCC 9129, 120 h; read-out: MIC
Procedure, shortened: as §1

Mucor mucedo [13] = experiment: Antifungal activity against Mucor mucedo ATCC 7941 at pH 7 after 20 h in presence of 10% beef serum; conditions: ATCC 7941, 20 h
[14] = tested on: Trichophyton mentagrophytes; experiment: Antifungal activity against Trichophyton mentagrophytes ATCC 9129 at pH 7 after 5 days in absence of 10% beef serum; format: functional; conditions: Trichophyton mentagrophytes, ATCC 9129, 120 h; read-out: MIC
Procedure, shortened: as §1

Candida albicans [15] = experiment: Antifungal activity against Candida albicans ATCC 10231 at pH 7 after 20 h in absence of 10% beef serum; conditions: ATCC 10231, 20 h
Aspergillus niger [16] = experiment: Antifungal activity against Aspergillus niger ATCC 1004 at pH 5.6 after 5 days in absence of 10% beef serum; format: functional; conditions: Aspergillus niger, ATCC 1004, 120 h; read-out: MIC
Procedure, shortened: as §1

Aspergillus niger [17] = experiment: Antifungal activity against Aspergillus niger ATCC 1004 at <100 ug/ml at pH 7 after 5 days in presence of 10% beef serum; format: functional, organism-based
Procedure, shortened: as §1

Aspergillus niger [18] = experiment: Antifungal activity against Aspergillus niger ATCC 1004 at <100 ug/ml at pH 7 after 5 days in absence of 10% beef serum; format: functional, organism-based
Procedure, shortened: as §1

Candida albicans [19] = experiment: Antifungal activity against Candida albicans ATCC 10231 at <100 ug/ml at pH 7 after 20 h in presence of 10% beef serum
Aspergillus niger [20] = experiment: Antifungal activity against Aspergillus niger ATCC 1004 at <100 ug/ml at pH 5.6 after 5 days in presence of 10% beef serum; format: functional, organism-based
Procedure, shortened: as §1

Aspergillus niger [21] = experiment: Antifungal activity against Aspergillus niger ATCC 1004 at <100 ug/ml at pH 5.6 after 5 days in absence of 10% beef serum; format: functional, organism-based
Procedure, shortened: as §1

Mucor mucedo [22] = experiment: Antifungal activity against Mucor mucedo ATCC 7941 at <100 ug/ml at pH 7 after 20 h in presence of 10% beef serum
Mucor mucedo [23] = experiment: Antifungal activity against Mucor mucedo ATCC 7941 at <100 ug/ml at pH 5.6 after 20 h in absence of 10% beef serum
Candida albicans [24] = experiment: Antifungal activity against Candida albicans ATCC 10231 at <100 ug/ml at pH 7 after 20 h in absence of 10% beef serum
Candida albicans [25] = experiment: Antifungal activity against Candida albicans ATCC 10231 at <100 ug/ml at pH 5.6 after 20 h in absence of 10% beef serum
Mucor mucedo [26] = experiment: Antifungal activity against Mucor mucedo ATCC 7941 at <100 ug/ml at pH 7 after 20 h in absence of 10% beef serum
Candida albicans [27] = experiment: Antifungal activity against Candida albicans ATCC 10231 at <100 ug/ml at pH 5.6 after 20 h in presence of 10% beef serum
Mucor mucedo [28] = experiment: Antifungal activity against Mucor mucedo ATCC 7941 at <100 ug/ml at pH 5.6 after 20 h in presence of 10% beef serum
[29] = tested on: Trichophyton mentagrophytes; experiment: Antifungal activity against Trichophyton mentagrophytes ATCC 9129 at <100 ug/ml at pH 5.6 after 5 days in presence of 10% beef serum; format: functional, organism-based
Procedure, shortened: as §1

[30] = tested on: Trichophyton mentagrophytes; experiment: Antifungal activity against Trichophyton mentagrophytes ATCC 9129 at <100 ug/ml at pH 7 after 5 days in presence of 10% beef serum; format: functional, organism-based
Procedure, shortened: as §1

| Compound | MIC (Candida albicans [1]) [µg/mL] | MIC (Mucor mucedo [2]) [µg/mL] | MIC [3] [µg/mL] | MIC [4] [µg/mL] | MIC (Candida albicans [5]) [µg/mL] | MIC (Candida albicans [6]) [µg/mL] | MIC (Mucor mucedo [7]) [µg/mL] | MIC (Aspergillus niger [8]) [µg/mL] | MIC (Aspergillus niger [9]) [µg/mL] | MIC (Aspergillus niger [10]) [µg/mL] | MIC (Mucor mucedo [11]) [µg/mL] | MIC [12] [µg/mL] | MIC (Mucor mucedo [13]) [µg/mL] | MIC [14] [µg/mL] | MIC (Candida albicans [15]) [µg/mL] | MIC (Aspergillus niger [16]) [µg/mL] | inhibition (Aspergillus niger [17]) | inhibition (Aspergillus niger [18]) | inhibition (Aspergillus niger [20]) | inhibition (Aspergillus niger [21]) | other results |
| --- | --- | --- | --- | --- | --- | --- | --- | --- | --- | --- | --- | --- | --- | --- | --- | --- | --- | --- | --- | --- | --- |
| C[C@@H]1[C@H](O)[C@@H](C)/C=C/C=C/C=C/C=C/C=C/C=C/C=C/[C@H](O[C@@H]2O[C@H](C)[C@@H](O)[C@H](N)[C@@H]2O)C[C@@H]2O[C@](O)(C[C@@H](O)C[C@@H](O)[C@H](O)CC[C@@H](O)C[C@@H](O)CC(=O)O[C@H]1C)C[C@H](O)[C@H]2C(=O)O [AMPHOTERICIN B] | < 1 | < 1 | < 1 | < 1 | < 1 | < 1 | < 1 | < 1 | < 1 | < 1 | < 1 | < 1 | < 1 | < 1 | < 1 | < 1 |  |  |  |  |  |
| CCOC(=O)[C@@H](F)[C@@H](Br)C(=O)OCC (relative stereo) | 6 | 6 (≈ 22.1 µM) | 5 | 6 | 16 | 4 (≈ 14.8 µM) | 4 (≈ 14.8 µM) | 12 | 40 | 30 (≈ 111 µM) | 5 | 2 (≈ 7.38 µM) | 7 | 3 (≈ 11.1 µM) | 12 (≈ 44.3 µM) | 12 (≈ 44.3 µM) |  |  |  |  |  |
| CCOC(=O)/C=C/C(=O)OCC | 70 | 50 (≈ 290 µM) | 20 | 50 |  | 60 (≈ 348 µM) | 40 (≈ 232 µM) |  |  |  | 50 | 7 (≈ 40.7 µM) | 50 | 18 (≈ 105 µM) | 90 (≈ 523 µM) |  | inactive | inactive | inactive | inactive | inhibition (Candida albicans [19]): inactive |
| CCCCCOC(=O)[C@@H](F)[C@@H](Br)C(=O)OCCCCC (relative stereo) |  |  |  |  |  |  |  |  |  |  |  | 3 (≈ 8.44 µM) |  | 14 (≈ 39.4 µM) |  |  | inactive | inactive | inactive | inactive | inhibition (Mucor mucedo [22]): inactive; inhibition (Mucor mucedo [23]): inactive; inhibition (Candida albicans [24]): inactive; inhibition (Candida albicans [25]): inactive; inhibition (Mucor mucedo [26]): inactive; inhibition (Candida albicans [19]): inactive; inhibition (Candida albicans [27]): inactive; inhibition (Mucor mucedo [28]): inactive; inhibition [29]: inactive; inhibition [30]: inactive |
| CCOC(=O)[C@H](F)[C@@H](Br)C(=O)OCC (relative stereo) | 5 | 4 (≈ 14.8 µM) | 2 | 5 | 14 | 4 (≈ 14.8 µM) | 2 (≈ 7.38 µM) | 20 | 30 | 20 (≈ 73.8 µM) | 6 | < 1 | 9 | 2 (≈ 7.38 µM) | 7 (≈ 25.8 µM) | 18 (≈ 66.4 µM) |  |  |  |  |  |
| COC(=O)/C=C/C(=O)OC [DIMETHYL FUMARATE] | 60 | 40 | 16 | 30 | 90 | 60 | 18 |  |  |  | 30 | 8 | 50 | 20 | 90 |  | inactive | inactive | inactive | inactive |  |
